# Measurements reported in ChEMBL document CHEMBL4513216, “Probing the Open Global Health Chemical Diversity Library for Multistage-Active Starting Points for Next-Generation Antimalarials” (ACS Infect Dis, 2020).
# Assay: Toxicity liver stage against HepG2, at 10uM
# Type: cell-based
# Parameters: test concentration 10 uM, cell line HepG2-A16-CD81EGFP
# Conditions: human, HepG2-A16-CD81EGFP cells; read-out: INHIBITION
# Summary of the method: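 Uninfected HepG2-A16-CD81EGFP cells, 3 × 10^3 per well, 1536-well, plated on prespotted compound at 10 μM final, parasite-free screening media added to match infected plates; puromycin 10 μM positive, DMSO 0.5% negative; run in parallel with 48 h PbLuc assay at 37 °C, 5% CO2; viability by CellTiter-Glo luminescence, normalized to controls.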
row,SMILES,cytotoxicity at 10 µM [%]
1,CC(C)C(=O)N1Cc2ccccc2CC2(CCCCN2C)C1 (centres undefined),9.15
2,Cc1nc(C)c(CN2CCC(N(C)Cc3noc(C4CC4)n3)C2)s1 (centres undefined),-20
3,COc1cc(C2(C(=O)N3CCCC(n4cncn4)C3)CC2)ccc1C (centres undefined),-6.16
4,CCNC(=O)[C@@H]1C[C@@H](NC(=O)c2ccc(C)s2)CN1Cc1ccccn1,-3.73
5,CC(C)CN1CCS(=O)(=O)[C@@H]2CCN(S(=O)(=O)N(C)C)CC[C@@H]21,7.25
6,CN(CCO)C[C@@H]1CN(C(=O)c2c(F)cccc2Cl)C[C@@H]1CO,-9
7,O=C(NC1(c2nccs2)CCCC1)c1cc(C2CC2)on1,6.65
8,CCC(CO)N(Cc1cccnc1)C(=O)c1ccoc1C (centres undefined),-0.0979
9,COCCC(=O)N1CCCC1c1nc(O)cc(-c2ccccn2)n1 (centres undefined),-5.86
10,Cc1ccccc1SC1CCN(C(=O)C2[C@H]3CNC[C@@H]23)CC1 (some centres undefined),-10.1
11,Cc1ccc(S(=O)(=O)NC[C@H]2OC[C@@H](NCc3ccccc3)[C@@H]2O)cc1,-1.73
12,Cc1cccc(NC(=O)c2[nH]nc(C(C)C)c2Br)n1,-2.95
13,CN(C)c1cc2c(nn1)CCN(C(=O)c1ccc(-n3cccn3)nc1)C2,-1.86
14,Cn1ccc(C(=O)N2CCOC(c3ccc(C(N)=O)cn3)C2)n1 (centres undefined),-20
15,CCC(C(=O)NCc1ccccn1)N(c1cccc(C)c1)S(C)(=O)=O (centres undefined),0.383
16,Cc1noc(C)c1CNCC1CNc2ccnn2C1 (centres undefined),-2.72
17,COCc1ccc(C(=O)N2CCCN(C(=O)OCC(C)C)CC2)cc1,13.4
18,CC(C)[C@H]1COC(=O)N1Cc1noc(-c2ccccc2)n1,5.01
19,CC(=O)N(C)C1CCN(c2ncc3c(n2)CCN3c2ccccc2)C1 (centres undefined),-9.62
20,c1coc(-c2nnc([C@H]3CCN(Cc4ccc5c(c4)OCO5)C3)o2)c1,-0.0837
21,Cc1cc(C(=O)N2CCCCC2C)ccc1NCC(=O)N1CCOCC1 (centres undefined),4.08
22,COC(=O)c1sccc1S(=O)(=O)NCCc1ccoc1,2.6
23,Cc1ncc2c(n1)CCCC2NC(=O)c1ccncc1 (centres undefined),-19.4
24,CCc1nsc(N2CCN(Cc3ccno3)CC2)n1,-8.95
25,NC(CC1CCCC1)c1ccccc1 (centres undefined),5.76
26,Cc1cc(CN2CCC(CNS(=O)(=O)c3ccc(Br)s3)CC2)c(C)o1,-2.72
27,O=C(C1CCOCC1)N1CC[C@@H](O)[C@@H]1Cc1ccccc1,0.375

row,SMILES,cytotoxicity at 10 µM [%]
1,O=C1Nc2ccccc2NC12CCN(c1cccc(C(F)(F)F)n1)CC2,2.31
2,O=C(CCc1nccs1)N1CCN(c2ccc(Br)cn2)CC1,-2.65
3,Cc1noc(C(C)N2CCN(CC(=O)N3CCOCC3)CC2)n1 (centres undefined),-8.41
4,CC(NCc1cccnc1)c1ccc(OCC(=O)NC2CC2)cc1 (centres undefined),2.36
5,CN(CCn1nc2ccccn2c1=O)CC(=O)NC1CC1,3.2
6,CCn1cc(CNCc2ccc(C(=O)OC)cc2)c(C)n1,-3.78
7,Cc1nn(C)c2ncc(S(=O)(=O)N3CCN4CCCC4C3)cc12 (centres undefined),2.6
8,COCC(=O)N1CCC(c2nc3ccc(-c4ccncc4)cn3n2)CC1,10.2
9,CN1CCOC(CNCc2csc(C3CCCCC3)n2)C1 (centres undefined),-8.57
10,Cc1ccc(C2c3c(n[nH]c3C)N=C3COC(=O)C32)cc1C (centres undefined),74.9
11,CCNc1ccnc(NC2CCN(S(C)(=O)=O)CC2)n1,-5.16
12,Cc1noc(-c2ccc(Oc3cccc(CN4CCCC4)c3F)nc2)n1,-6.03
13,COc1ccc(C(C)NCc2c[nH]nc2C)cc1Br (centres undefined),-5.57
14,CCC(NC(=O)Nc1ccc(OC)c(C)c1)c1ccncc1 (centres undefined),-2.07
15,CN(C)CCn1nc(C2CCN(S(=O)(=O)N(C)C)C2)c2cccnc21 (centres undefined),-2.15
16,c1cn(Cc2nnc(C3CCN(c4nccs4)CC3)n2C2CC2)cn1,-7.6
17,Cc1ncc(CN2CC[C@@](C)(O)[C@H](Oc3cccc(F)c3)C2)cn1,-13.4
18,Cc1ccc(CN2C[C@H](OCCN(C)C)[C@H]3COC[C@H]32)o1,1.6
19,COCC1CC2(CCN(C(=O)C3CCSCC3)CC2)CO1 (centres undefined),-8.93
20,Cn1ncnc1NS(=O)(=O)c1ccc(F)cc1,7.66
21,CCOCCCNC(=O)C1(C)CCC(=O)N1c1ccccc1OC (centres undefined),2.89
22,CC(C)c1cc(NC(=O)CN2CCCC2Cn2cccn2)on1 (centres undefined),-8.35
23,COCc1nc(C(=O)N2CCCC2c2cc(C)no2)cs1 (centres undefined),-12.9
24,Cn1ccnc1CN1CCC(CCCc2ccccn2)(C(N)=O)CC1,-1.31
25,CCS(=O)(=O)CCNCc1cc(O)c2cc(C)cc(C)c2n1,1.36
26,COCCN1CCCC(c2ncc(C(=O)N3CCOCC3)c(C)n2)C1 (centres undefined),0.893
27,Cc1cccc(CN2CCC3(CCN(c4ncccn4)C3)C2=O)c1 (centres undefined),1.44
